Results collected from several papers.
Cell line: NCI-H1299
Effect on: cell growth or viability

Structure (SMILES)	method	time	IC50 [µM]
OCc1cn(Cc2ccc(Cl)cc2)c2ccccc12	SRB	72 h	≥ 13
COc1cc2c(Nc3ccc(NC(=O)c4ccccc4)cc3)ncnc2cc1OCCCN1CCOCC1	MTS	48 h	1.1
C/C(=N\O)c1ccc(-c2ccc(O)c(C)c2)c(Cl)c1O	MTT	48 h	30.3
CC(C)C[C@H](NC(=O)[C@H](Cc1ccccc1)NC(=O)c1cnccn1)B(O)O	ATP luminescence		0.0099
COc1ccccc1/C=C/CNCC(O)COc1cccc2c1[nH]c1ccccc12 (centres unmarked)	CCK-8	72 h	16.3
COc1cc(Nc2nccc(-c3cnn4nc(OC)ccc34)n2)cc(C(F)(F)F)c1	ATP luminescence		0.26
COc1ccccc1/C=C/CNCC(O)COc1ccc2ncccc2c1 (centres unmarked)	CCK-8	72 h	> 100
O=c1[nH]cc(S(=O)(=O)Nc2cccc(-c3nnc(-c4cccc(Cl)c4)o3)c2)c(=O)[nH]1	MTT	24 h	27.6
COc1ccccc1/C=C/CNCC(O)COc1cccc2ncccc12 (centres unmarked)	CCK-8	72 h	36.6
OCc1cn(Cc2cccc(Cl)c2)c2ccccc12	SRB	72 h	≥ 13
C/C(=N\O)c1ccc(-c2ccc(O)c(Cl)c2)c(Cl)c1O	MTT	48 h	45.8
